Laboratory results from ChEMBL document CHEMBL1828600, “Derivatives of pyrrolo[3,4-d]pyridazinone, a new class of analgesic agents” (Eur J Med Chem, 2011).
The source made the active and inactive calls.

Tests used:
[1] = test system: Mus musculus; test: Analgesic activity in Albino-Swiss mouse assessed as protection against phenylbenzoquinone-induced writhing administered as ip 30 mins before phenylbenzoquinone challenge measured after 5 mins; assay type: functional
Summary of the method: (§1)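 Mice (groups of 6–8) dosed i.p. at 3.125–50 mg/kg as 0.5% methylcellulose suspension; 30 min later 0.02% phenylbenzoquinone (ethanol–water 5:95) 0.25 ml i.p. Writhes counted for 10 min starting 5 min after irritant. % effect versus control writhing count; ED50 with confidence limits by Litchfield and Wilcoxon.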

[2] = Acute toxicity in ip dosed Albino-Swiss mouse; assay type: organism-based; conditions: in vivo
Summary of the method: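 Mice (20–24 g) given compound i.p. as 0.5% methylcellulose suspension, 10 ml/kg, in rising doses up to 2000 mg/kg; six animals per dose. Deaths counted at 24 h, general behaviour watched for 6 h. LD50 by Litchfield and Wilcoxon.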

[3] = organism: Mus musculus; test: Ratio of acetylsalicylic acid ED50 to compound ED50 for analgesic activity in Albino-Swiss mouse assessed as protection against phenylbenzoquinone-induced writhing; assay type: functional; summary of the method: as §1
[4] = test system: Mus musculus; test: Analgesic activity in Albino-Swiss mouse assessed as inhibition of heat-induced paw licking or jumping behavior administered as ip measured after 30 mins for 45 secs by Eddy and Leimbach's hot plate method; assay type: functional
Summary of the method: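 Compound i.p. in 0.5% methylcellulose suspension (10 ml/kg), groups of 6–8 mice. Placed on plate at 54–56 °C; latency to forepaw licking or jumping timed by stop-watch before and 30 min after dosing, 45 s cut-off. Latency prolongation compared statistically. Morphine 1, 3, 6 mg/kg and acetylsalicylic acid 100–400 mg/kg i.p. as references.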

[5] = test system: Mus musculus; test: Analgesic activity in Albino-Swiss mouse assessed as inhibition of heat-induced paw licking or jumping behavior at 200 mg/kg, ip measured after 30 mins for 45 secs by Eddy and Leimbach's hot plate method; assay type: functional, organism-based; set-up: dose 200 mg/kg
Summary of the method: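 Albino-Swiss mice (20–24 g), groups of 6–8, dosed i.p. as a suspension in 0.5% methylcellulose (10 ml/kg). Each mouse was placed on a metal plate at 54–56 °C, and time to forepaw licking or jumping was stopwatch-timed before and 30 min after dosing, with a 45 s cut-off. Latency prolongation was compared by Student's t-test.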

[6] = organism: Mus musculus; test: Ratio of morphine ED50 to compound ED50 for analgesic activity in Albino-Swiss mouse by Eddy and Leimbach's hot plate method; assay type: functional
[7] = test system: Mus musculus; test: Toxicity in ip dosed Albino-Swiss mouse assessed as decrease in locomotor activity at hot plate test ED50 after 1 hr; assay type: organism-based; set-up: scale not given: the % may be the effect or the level left; conditions: in vivo
Summary of the method: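 Mice (Albino-Swiss, 20–24 g) received compound i.p. as a 0.5% methylcellulose suspension (10 ml/kg). After 30 min, each mouse was put alone for a 30-min session in a circular photoresistor actometer (30 cm diameter, two photocells, impulse counter), which counted movements.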

[8] = molecular target: Mu-type opioid receptor (Rattus norvegicus, UniProt P33535); test: Displacement of [3H]-dihydromorphine from mu opioid receptor in rat cerebral cortex by liquid scintillation counting; assay type: tissue-based
Summary of the method: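 Rat cerebral cortex homogenised in 50 mM Tris-HCl pH 7.6, washed by centrifugation at 48,000 × g, preincubated 30 min at 37 °C to remove endogenous opioids. Membranes incubated with 0.2 nM [3H]dihydromorphine and 7–8 compound concentrations (10^-11–10^-4 M); nonspecific binding with levallorphan. Filtration on GF/C, two washes, scintillation counting, duplicates. Result given as Ki.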

Sequence of Mu-type opioid receptor (P33535 whole entry): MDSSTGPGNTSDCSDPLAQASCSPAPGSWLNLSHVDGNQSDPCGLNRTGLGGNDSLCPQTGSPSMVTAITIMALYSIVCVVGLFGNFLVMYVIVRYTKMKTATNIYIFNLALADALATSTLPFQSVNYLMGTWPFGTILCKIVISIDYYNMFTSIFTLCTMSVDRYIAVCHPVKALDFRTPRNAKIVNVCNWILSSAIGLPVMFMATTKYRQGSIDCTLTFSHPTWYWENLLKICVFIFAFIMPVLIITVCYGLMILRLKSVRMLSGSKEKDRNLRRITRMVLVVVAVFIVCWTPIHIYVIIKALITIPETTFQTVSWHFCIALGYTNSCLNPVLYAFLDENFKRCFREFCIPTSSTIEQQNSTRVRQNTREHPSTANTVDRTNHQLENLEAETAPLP

Row | Structure (SMILES) | ED50 [1] [mg/kg] | LD50 [2] [mg/kg] | Ratio ED50 [3] | ED50 [4] | inhibition [5] | ED50 ([4]; 0.5 h) [mg/kg] | Ratio ED50 [6] | Activity [7] [%] | IC50 [8] [µM] | Ki [8] [µM]
1 | COc1ccccc1N1CCN(CCn2[nH]c(=O)c3c(C)n(-c4ccccc4)c(C)c3c2=O)CC1 | 8.02 | > 2000 | 100 | inactive |  |  |  |  |  | 
2 | Cc1c2c(=O)[nH]n(CCN3CCN(Cc4ccccc4)CC3)c(=O)c2c(C)n1-c1ccccc1 | 0.04 | > 2000 | 100 | inactive |  |  |  |  |  | 
3 | Cc1c2c(OCCCN3CCN(c4ccccc4)CC3)nn(C)c(=O)c2c(C)n1-c1ccccc1 | 7.9 | 1420 |  | inactive |  |  |  |  |  | 
4 | Cc1c2c(=O)[nH]n(CCN3CCN(C/C=C/c4ccccc4)CC3)c(=O)c2c(C)n1-c1ccccc1 | 1.25 | > 2000 | 100 | inactive |  |  |  |  |  | 
5 | CC(=O)Oc1ccccc1C(=O)O |  |  |  |  | inactive |  |  |  |  | 
6 | CN1CC[C@]23c4c5ccc(O)c4O[C@H]2[C@@H](O)C=C[C@H]3[C@H]1C5 [MORPHINE] | 2.44 |  |  |  |  | 3.5 |  |  |  | 
7 | Cc1c2c(=O)[nH]n(CCN3CCN(c4ccccc4)CC3)c(=O)c2c(C)n1-c1ccccc1 | 1.48 | > 2000 | 100 | inactive |  |  |  |  |  | 
8 | Cc1c2c(=O)[nH]n(CCN3CCN(c4cccc(C(F)(F)F)c4)CC3)c(=O)c2c(C)n1-c1ccccc1 | 1.23 | > 2000 | 100 |  |  | 15.9 | 3 | 20 |  | 
9 | Cc1c2c(=O)[nH]n(CCN3CCN(C(c4ccccc4)c4ccccc4)CC3)c(=O)c2c(C)n1-c1ccccc1 | 1.83 | > 2000 | 100 | inactive |  |  |  |  |  | 
10 | Cc1c2c(=O)[nH]n(CCN3CCN(c4ccccc4F)CC3)c(=O)c2c(C)n1-c1ccccc1 | 0.31 | > 2000 | 100 |  |  | 15 | 3 | 20 | 24.2 | 11.1
11 | COc1ccccc1N1CCN(CCCOc2nn(C)c(=O)c3c(C)n(-c4ccccc4)c(C)c23)CC1 | 11.2 | > 2000 |  | inactive |  |  |  |  |  | 
12 | COc1cccc(C2(O)CCCCC2CN(C)C)c1 (centres undefined) [TRAMADOL] |  |  |  |  |  |  |  |  |  | 2.4
13 | Cc1ccc(Cl)cc1N1CCN(CCn2[nH]c(=O)c3c(C)n(-c4ccccc4)c(C)c3c2=O)CC1 | 0.55 | > 2000 | 100 |  |  | 10.3 | 3 | 45 | 5.6 | 2.6
14 | Cc1c2c(=O)[nH]n(CCN3CCC(Cc4ccccc4)CC3)c(=O)c2c(C)n1-c1ccccc1 | 1.91 | > 2000 | 100 | inactive |  |  |  |  |  | 
15 | Cc1c2c(=O)[nH]n(CCN3CCN(c4ccccn4)CC3)c(=O)c2c(C)n1-c1ccccc1 | 6.84 | > 2000 | 100 | inactive |  |  |  |  |  | 
16 | Cc1c2c(=O)[nH]n(CCN3CCN(Cc4ccc5c(c4)OCO5)CC3)c(=O)c2c(C)n1-c1ccccc1 | 1.92 | > 2000 | 100 | inactive |  |  |  |  |  | 
17 | C=CCN1CC[C@]23CCCC[C@H]2[C@H]1Cc1ccc(O)cc13 [LEVALLORPHAN] |  |  |  |  |  |  |  |  | 0.000634 | 
18 | Cc1c2c(=O)[nH]n(CCN3CCN(c4ccccc4Cl)CC3)c(=O)c2c(C)n1-c1ccccc1 | 3.77 | > 2000 | 100 | inactive |  |  |  |  |  | 
